According to ChEMBL document CHEMBL4342410, “Design and Discovery of N-(3-(2-(2-Hydroxyethoxy)-6-morpholinopyridin-4-yl)-4-methylphenyl)-2-(trifluoromethyl)isonicotinamide, a Selective, Efficacious, and Well-Tolerated RAF Inhibitor Targeting RAS Mutant Cancers: The Path to the Clinic” (J Med Chem, 2020):

Tests used:
[1] = Time of last measurable concentration in nude rat xenografted with human Calu6 cells harboring KRAS Q61K mutant at 150 mg/kg, po administered daily for 18 days starting from day 13 post tumor implantation and measured on day 31; format: ADME, organism-based; details: in vivo, 432 h
Procedure, shortened: (§1)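 Calu-6 xenograft nude rats were dosed orally once daily at 15, 35, 75 or 150 mg/kg from day 13 after implantation to day 31. Plasma was collected after the last dose on day 31, drug concentrations were measured, and PK parameters including AUC were calculated for each dose.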

[2] = system: Calu-6; assay: Antitumor activity against human Calu6 cells harboring KRAS Q61K mutant xenografted in po dosed nude rat assessed as increase in tumor regression administered daily for 18 days starting from day 13 post tumor implantation and measured on day 31; format: functional, organism-based
Procedure, shortened: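 Nude rats bearing Calu-6 (KRAS Q61K) human NSCLC xenografts received vehicle or drug p.o. daily at 15, 35, 75 or 150 mg/kg. Dosing began 13 days after tumor implantation and ran to day 31, i.e. 18 days of treatment. Tumor volumes were read out as %T/C or % regression versus vehicle on day 31. Body weight was also tracked.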

[3] = Stability of the compound in human plasma assessed as parent compound remaining measured after 3 hrs; format: ADME, cell-free; details: read-out: Stability
Procedure, shortened: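 Compound incubated in human plasma for 3 h; stability expressed as percent remaining intact.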

[4] = Oral bioavailability in mouse at 4 mg/kg; format: ADME, organism-based; details: in vivo
[5] = Intrinsic clearance in human liver microsomes; format: ADME, Microsome; details: read-out: CLH
[6] = Tmax in nude rat xenografted with human Calu6 cells harboring KRAS Q61K mutant at 35 mg/kg, po administered daily for 18 days starting from day 13 post tumor implantation and measured on day 31; format: ADME, organism-based; details: in vivo; procedure, shortened: as §1
[7] = AUC (infinity) in rat at 4 mg/kg, po; format: ADME, organism-based; parameters: dose 4 mg/kg, route oral, time infinity; details: in vivo
[8] = Clearance in mouse at 2 mg/kg, iv or 4 mg/kg, po; format: ADME, organism-based; details: in vivo
[9] = Apparent permeability across basolateral to apical side in human Caco2 cells at pH 7.4 by LC/MS/MS analysis; format: ADME, cell-based; details: Caco-2, pH 7.4
[10] = AUC (infinity) in dog at 0.4 mg/kg, po; format: ADME, organism-based, Canis lupus familiaris; parameters: dose 0.4 mg/kg, time infinity, route oral; details: in vivo
[11] = Cmax in nude rat xenografted with human Calu6 cells harboring KRAS Q61K mutant at 150 mg/kg, po administered daily for 18 days starting from day 13 post tumor implantation and measured on day 31; format: ADME, organism-based; parameters: dose 150 mg/kg, route oral; details: in vivo
Procedure, shortened: (§2)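 Nude rats carrying Calu-6 (KRAS Q61K) NSCLC xenografts were dosed p.o. once daily at 15, 35, 75 or 150 mg/kg from day 13 to day 31 after implant. Plasma was collected after the last dose and drug concentration was measured. AUC and Cmax were calculated per dose on day 31.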

[12] = Volume of distribution at steady state in rat at 2 mg/kg, iv or 4 mg/kg, po; format: ADME, organism-based; details: in vivo, read-out: Vdss
[13] = system: Serine/threonine-protein kinase B-raf (Homo sapiens), P15056 [V600E]; assay: Binding affinity to human partial length BRAF V600E mutant (S429 to E741 residues) expressed in mammalian expression system at 1 uM by Kinomescan method relative to control
[14] = Apparent permeability across apical to basolateral side in human Caco2 cells at pH 7.4 by LC/MS/MS analysis; format: ADME, cell-based; details: Caco-2, pH 7.4
[15] = AUC (0 to 24 hrs) in nude rat xenografted with human Calu6 cells harboring KRAS Q61K mutant at 15 mg/kg, po administered daily for 18 days starting from day 13 post tumor implantation and measured on day 31; format: ADME, organism-based; parameters: dose 15 mg/kg, time < 24 hr, route oral; details: in vivo; procedure, shortened: as §2
[16] = Time of last measurable concentration in nude rat xenografted with human Calu6 cells harboring KRAS Q61K mutant at 75 mg/kg, po administered daily for 18 days starting from day 13 post tumor implantation and measured on day 31; format: ADME, organism-based; details: in vivo, 432 h; procedure, shortened: as §1
[17] = AUC (0 to 24 hrs) in nude rat xenografted with human Calu6 cells harboring KRAS Q61K mutant at 35 mg/kg, po administered daily for 18 days starting from day 13 post tumor implantation and measured on day 31; format: ADME, organism-based; parameters: dose 35 mg/kg, time < 24 hr, route oral; details: in vivo; procedure, shortened: as §2
[18] = system: Rattus norvegicus; assay: In vivo inhibition of CRAF in po dosed nude rat xenografted with human Calu6 cells harboring KRAS Q61K mutant assessed as reduction in tumor MEK phosphorylation administered as single dose measured after 1 to 48 hrs by sandwich ELISA; format: functional, organism-based
Procedure, shortened: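 Calu-6 (KRAS Q61K) xenograft-bearing nude rats were given a single oral dose of 15, 35, 75 or 150 mg/kg. Tumor and blood were sampled at 1, 4, 7, 24 and 48 h post-dose. Tumor pMEK was quantified by MSD immunoassay and expressed as percent pMEK. Free plasma exposure was determined in parallel.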

[19] = Protein binding in human plasma; format: ADME, cell-free; details: read-out: PPB (converted)
[20] = Time of last measurable concentration in nude rat xenografted with human Calu6 cells harboring KRAS Q61K mutant at 15 mg/kg, po administered daily for 18 days starting from day 13 post tumor implantation and measured on day 31; format: ADME, organism-based; details: in vivo, 432 h; procedure, shortened: as §1
[21] = Stimulation of BRAF-CRAF dimerization in human HCT116 cells measured after 2 hrs by NanoBit luciferase complementation assay; format: cell-based; details: read-out: EC50
[22] = biological target: Platelet-derived growth factor receptor beta (Homo sapiens, UniProt P09619); assay: Binding affinity to wild-type human partial length PDGFRB (V582 to Y1009 residues) expressed in bacterial expression system at 1 uM by Kinomescan method relative to control
Procedure, shortened: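 KINOMEscan competition binding panel of about 456 kinases, compound tested at 1 μM. Activity is given as % of control = [(test signal − positive control signal)/(negative control signal − positive control signal)] × 100.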

[23] = system: Calu-6; assay: Antiproliferative activity against human Calu6 cells harboring KRAS Q61K mutant assessed as reduction in cell viability after 72 hrs by CellTiter-Glo assay; format: functional, cell-based; details: Calu-6, 72 h
[24] = Cmax in rat at 4 mg/kg, po; format: ADME, organism-based; parameters: dose 4 mg/kg, route oral; details: in vivo

Sequence of Platelet-derived growth factor receptor beta (P09619 whole entry, the tested form may be a part): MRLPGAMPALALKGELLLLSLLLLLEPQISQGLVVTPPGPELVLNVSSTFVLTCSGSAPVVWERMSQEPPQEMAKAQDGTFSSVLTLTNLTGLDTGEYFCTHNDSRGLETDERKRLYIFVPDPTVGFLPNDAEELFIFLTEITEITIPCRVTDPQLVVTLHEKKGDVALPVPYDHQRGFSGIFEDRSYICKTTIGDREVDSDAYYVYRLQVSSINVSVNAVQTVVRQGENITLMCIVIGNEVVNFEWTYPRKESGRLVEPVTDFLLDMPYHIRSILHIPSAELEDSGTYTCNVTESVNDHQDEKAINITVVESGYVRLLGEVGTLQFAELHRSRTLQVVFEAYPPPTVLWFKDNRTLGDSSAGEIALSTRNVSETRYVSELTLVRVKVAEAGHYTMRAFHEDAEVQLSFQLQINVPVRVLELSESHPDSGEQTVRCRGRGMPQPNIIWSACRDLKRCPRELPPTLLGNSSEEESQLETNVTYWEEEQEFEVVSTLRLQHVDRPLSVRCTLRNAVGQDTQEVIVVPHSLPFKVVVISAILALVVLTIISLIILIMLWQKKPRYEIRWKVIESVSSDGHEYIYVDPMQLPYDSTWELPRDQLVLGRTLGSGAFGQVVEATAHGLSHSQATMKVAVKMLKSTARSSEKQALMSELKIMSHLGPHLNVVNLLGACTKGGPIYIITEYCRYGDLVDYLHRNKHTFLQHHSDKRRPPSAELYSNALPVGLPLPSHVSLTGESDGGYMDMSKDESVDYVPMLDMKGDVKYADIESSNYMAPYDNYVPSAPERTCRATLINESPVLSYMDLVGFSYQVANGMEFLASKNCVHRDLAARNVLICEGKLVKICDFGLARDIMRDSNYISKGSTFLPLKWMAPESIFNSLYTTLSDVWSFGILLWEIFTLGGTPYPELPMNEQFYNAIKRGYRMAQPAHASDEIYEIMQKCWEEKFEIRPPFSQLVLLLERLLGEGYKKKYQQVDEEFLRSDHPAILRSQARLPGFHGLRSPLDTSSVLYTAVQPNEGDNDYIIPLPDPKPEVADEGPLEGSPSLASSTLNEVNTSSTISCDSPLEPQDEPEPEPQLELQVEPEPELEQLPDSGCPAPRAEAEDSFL
Sequence of Serine/threonine-protein kinase B-raf (Homo sapiens), P15056 [V600E] (P15056 whole entry V600E, the tested form may be a part): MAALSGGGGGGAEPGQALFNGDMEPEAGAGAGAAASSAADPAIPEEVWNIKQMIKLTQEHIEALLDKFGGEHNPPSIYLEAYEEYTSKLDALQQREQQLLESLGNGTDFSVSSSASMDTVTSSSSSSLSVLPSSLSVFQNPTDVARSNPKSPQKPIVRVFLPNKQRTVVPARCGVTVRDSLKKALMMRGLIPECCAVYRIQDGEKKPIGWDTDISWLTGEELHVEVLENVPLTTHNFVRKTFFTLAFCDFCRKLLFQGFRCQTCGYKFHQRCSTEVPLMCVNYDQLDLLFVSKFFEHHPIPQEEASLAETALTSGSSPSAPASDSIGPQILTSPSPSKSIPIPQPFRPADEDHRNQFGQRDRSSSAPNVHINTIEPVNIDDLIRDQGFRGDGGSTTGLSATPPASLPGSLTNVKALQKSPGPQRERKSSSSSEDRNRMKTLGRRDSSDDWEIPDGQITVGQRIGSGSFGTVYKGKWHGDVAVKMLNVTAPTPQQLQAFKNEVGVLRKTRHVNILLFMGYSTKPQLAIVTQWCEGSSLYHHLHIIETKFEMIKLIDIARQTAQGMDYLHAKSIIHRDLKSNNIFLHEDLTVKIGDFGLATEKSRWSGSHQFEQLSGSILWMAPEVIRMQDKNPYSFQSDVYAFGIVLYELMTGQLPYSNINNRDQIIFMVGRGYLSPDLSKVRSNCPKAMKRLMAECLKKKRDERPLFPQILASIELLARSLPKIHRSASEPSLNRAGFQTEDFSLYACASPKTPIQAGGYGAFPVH

With `Cc1ccc(NC(=O)c2ccnc(C(F)(F)F)c2)cc1-c1cc(OCCO)nc(N2CCOCC2)c1` [NAPORAFENIB] the Tlast [1] was 24 h, the Activity [2] was “Dose-dependent effect” and the remaining at 3 h [3] was > 90%. It also gave a bioavailability [4] of 65%, a microsomal CLint [5] of 13.5 µL/min/mg and a Tmax [6] of 3 h. The AUC(0-inf) [7] was 1.8 µM·h, the clearance [8] was 19 mL/min/kg and the Papp B→A [9] was 19 ×10⁻⁶ cm/s. It also gave an AUC(0-inf) [10] of 3.1 µM·h, a Cmax [11] of 12.7 µM and a Vd [12] of 5.4 L/kg. For the same compound, the Activity [13] was > 98%, the Papp A→B [14] was 9 ×10⁻⁶ cm/s and the AUC at 24 h [15] was 7.91 µM·h. For the same compound, the Tlast [16] was 24 h, the AUC at 24 h [17] was 25.2 µM·h and the inhibition [18] was “Dose-dependent effect”. For the same compound, the fraction unbound [19] was 0.02, the Tlast [20] was 24 h and the EC50 [21] was 160 nM. For the same compound, the Activity [22] was > 99%, the EC50 [23] was 280 to 470 nM and the Cmax [24] was 0.5 µM.
